How the values were obtained:
Type in all cases: functional
SK-MEL-2 = assay: Growth inhibition of human SK-MEL-2 cells assessed as cell growth at 1 uM incubated for 48 hrs by sulforhodamine B assay relative to control; details: read-out: Activity
A498 [1] = assay: Growth inhibition of human A498 cells assessed as cell growth at 100 uM incubated for 48 hrs by sulforhodamine B assay relative to control; details: read-out: Activity
Method in brief: (§1)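 NCI Developmental Therapeutics Program NCI60 panel. Compounds that were active in the 10 µM one-dose screen went on to dose–response testing. Growth at each concentration is expressed relative to untreated control (100%). GI50 (concentration giving 50% of maximal inhibition of proliferation) and TGI (concentration giving total growth inhibition) were derived from the curves.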

SN12C [2] = assay: Growth inhibition of human SN12C cells assessed as cell growth at 0.1 uM incubated for 48 hrs by sulforhodamine B assay relative to control; details: read-out: Activity
SF-295 = assay: Growth inhibition of human SF-295 cells assessed as cell growth at 100 uM incubated for 48 hrs by sulforhodamine B assay relative to control; details: read-out: Activity
SN12C [3] = assay: Growth inhibition of human SN12C cells assessed as cell growth at 1 uM incubated for 48 hrs by sulforhodamine B assay relative to control; details: read-out: Activity
MDA-MB-435 [4] = assay: Growth inhibition of human MDA-MB-435 cells assessed as cell growth at 0.1 uM incubated for 48 hrs by sulforhodamine B assay relative to control; details: read-out: Activity
T47D = assay: Growth inhibition of human T47D cells incubated for 48 hrs by sulforhodamine B assay; details: for CC50: read-out: LC50 (the source's name)
Method in brief: (§2)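 NCI DTP 60-line human tumour panel. Dose-response curves were run only for ligands active in the initial 10 µM screen. GI50 (concentration giving 50% of maximal inhibition of proliferation) and TGI (concentration giving total growth inhibition) were derived from these curves.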

SNB-75 = assay: Growth inhibition of human SNB-75 cells assessed as cell growth at 0.1 uM incubated for 48 hrs by sulforhodamine B assay relative to control; details: read-out: Activity
A498 [5] = assay: Growth inhibition of human A498 cells assessed as cell growth at 0.1 uM incubated for 48 hrs by sulforhodamine B assay relative to control; details: read-out: Activity; method in brief: as §1
COLO 205 = assay: Growth inhibition of human COLO 205 cells incubated for 48 hrs by sulforhodamine B assay; method in brief: as §1
SNB-19 = assay: Growth inhibition of human SNB-19 cells incubated for 48 hrs by sulforhodamine B assay; method in brief: as §2
SW-620 = assay: Growth inhibition of human SW-620 cells assessed as cell growth at 0.1 uM incubated for 48 hrs by sulforhodamine B assay relative to control; details: read-out: Activity
M14 = assay: Growth inhibition of human M14 cells assessed as cell growth at 100 uM incubated for 48 hrs by sulforhodamine B assay relative to control; details: read-out: Activity
RPMI-8226 [6] = assay: Growth inhibition of human RPMI-8226 cells assessed as cell growth at 0.1 uM incubated for 48 hrs by sulforhodamine B assay relative to control; details: read-out: Activity
NCI/ADR-RES = assay: Growth inhibition of human NCI/ADR-RES cells incubated for 48 hrs by sulforhodamine B assay; details: for CC50: read-out: LC50 (the source's name)
Method in brief: (§3)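 NCI60 panel at the NCI Developmental Therapeutics Program. Only compounds active in the 10 µM screen went to dose-response testing. GI50, the concentration giving 50% of maximal inhibition of proliferation, and TGI, the concentration giving total growth inhibition, were derived from the dose-response curves.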

A498 [7] = assay: Growth inhibition of human A498 cells assessed as cell growth at 1 uM incubated for 48 hrs by sulforhodamine B assay relative to control; details: read-out: Activity; method in brief: as §1
K562 [8] = assay: Growth inhibition of human K562 cells incubated for 48 hrs by sulforhodamine B assay; method in brief: as §3
MDA-MB-435 [9] = assay: Growth inhibition of human MDA-MB-435 cells assessed as cell growth at 0.01 uM incubated for 48 hrs by sulforhodamine B assay relative to control; details: read-out: Activity
SR = assay: Growth inhibition of human SR cells assessed as cell growth at 100 uM incubated for 48 hrs by sulforhodamine B assay relative to control; details: read-out: Activity
SF-268 = assay: Growth inhibition of human SF-268 cells incubated for 48 hrs by sulforhodamine B assay; method in brief: as §2
SK-OV-3 = assay: Growth inhibition of human SK-OV-3 cells incubated for 48 hrs by sulforhodamine B assay; details: for CC50: read-out: LC50 (the source's name); method in brief: as §2
K562 [10] = assay: Growth inhibition of human K562 cells assessed as cell growth at 0.01 uM incubated for 48 hrs by sulforhodamine B assay relative to control; details: read-out: Activity
HCT-15 = assay: Growth inhibition of human HCT-15 cells assessed as cell growth at 0.1 uM incubated for 48 hrs by sulforhodamine B assay relative to control; details: read-out: Activity
ACHN = assay: Growth inhibition of human ACHN cells incubated for 48 hrs by sulforhodamine B assay; details: for CC50: read-out: LC50 (the source's name); method in brief: as §1
A549 = assay: Growth inhibition of human A549/ATCC cells assessed as cell growth at 0.1 uM incubated for 48 hrs by sulforhodamine B assay relative to control; details: read-out: Activity; method in brief: as §1
SK-MEL-5 = assay: Growth inhibition of human SK-MEL-5 cells assessed as cell growth at 100 uM incubated for 48 hrs by sulforhodamine B assay relative to control; details: read-out: Activity
MCF7 = assay: Growth inhibition of human MCF7 cells assessed as cell growth at 0.1 uM incubated for 48 hrs by sulforhodamine B assay relative to control; details: read-out: Activity
HOP-92 = assay: Growth inhibition of human HOP-92 cells assessed as cell growth at 100 uM incubated for 48 hrs by sulforhodamine B assay relative to control; details: read-out: Activity
RPMI-8226 [11] = assay: Growth inhibition of human RPMI-8226 cells assessed as cell growth at 0.01 uM incubated for 48 hrs by sulforhodamine B assay relative to control; details: read-out: Activity
RXF 393 = assay: Growth inhibition of human RXF 393 cells incubated for 48 hrs by sulforhodamine B assay; details: for CC50: read-out: LC50 (the source's name); method in brief: as §2
HCT-116 = assay: Growth inhibition of human HCT-116 cells assessed as cell growth at 100 uM incubated for 48 hrs by sulforhodamine B assay relative to control; details: read-out: Activity
Hs-578T = assay: Growth inhibition of human Hs-578T cells assessed as cell growth at 0.01 uM incubated for 48 hrs by sulforhodamine B assay relative to control; details: read-out: Activity
HT-29 = assay: Growth inhibition of human HT-29 cells incubated for 48 hrs by sulforhodamine B assay; method in brief: as §3
UACC-257 = assay: Growth inhibition of human UACC-257 cells assessed as cell growth at 0.1 uM incubated for 48 hrs by sulforhodamine B assay relative to control; details: read-out: Activity
PC-3 = assay: Growth inhibition of human PC-3 cells assessed as cell growth at 100 uM incubated for 48 hrs by sulforhodamine B assay relative to control; details: read-out: Activity

## Nc1c(C(=O)Nc2ccccc2)sc2nc3c(cc12)CN(Cc1ccccc1)CC3
SK-MEL-2
  growth at 1 µM: 101%
A498 [1]
  growth at 100 µM: 42%
SN12C [2]
  growth at 0.1 µM: 94%
SF-295
  growth at 100 µM: 12%
SN12C [3]
  growth at 1 µM: 87%
MDA-MB-435 [4]
  growth at 0.1 µM: 85%
T47D
  GI50: 16.2 µM
  TGI: > 100 µM
  CC50: > 100 µM
SNB-75
  growth at 0.1 µM: 83%
A498 [5]
  growth at 0.1 µM: 82%
COLO 205
  GI50: 24 µM
  LC50 (concentration killing 50% of cells): > 100 µM
  TGI: > 100 µM
SNB-19
  GI50: 18.3 µM
  LC50: > 100 µM
  TGI: > 100 µM
SW-620
  growth at 0.1 µM: 97%
M14
  growth at 100 µM: 35%
RPMI-8226 [6]
  growth at 0.1 µM: 99%
NCI/ADR-RES
  GI50: 16.3 µM
  TGI: > 100 µM
  CC50: > 100 µM
A498 [7]
  growth at 1 µM: 72%
K562 [8]
  GI50: 9.1 µM
  LC50 (concentration killing 50% of cells): > 100 µM
  TGI: > 100 µM
MDA-MB-435 [9]
  growth at 0.01 µM: 93%
SR
  growth at 100 µM: 19%
SF-268
  GI50: 5.62 µM
  LC50 (concentration killing 50% of cells): > 100 µM
  TGI: > 100 µM
SK-OV-3
  GI50: 3.53 µM
  TGI: > 100 µM
  CC50: > 100 µM
K562 [10]
  growth at 0.01 µM: 98%
HCT-15
  growth at 0.1 µM: 97%
ACHN
  GI50: 5.5 µM
  TGI: > 100 µM
  CC50: > 100 µM
A549
  growth at 0.1 µM: 99%
SK-MEL-5
  growth at 100 µM: 16%
MCF7
  growth at 0.1 µM: 86%
HOP-92
  growth at 100 µM: -30%
RPMI-8226 [11]
  growth at 0.01 µM: 97%
RXF 393
  GI50: 3150 nM
  TGI: 54.2 µM
  CC50: > 100 µM
HCT-116
  growth at 100 µM: 17%
Hs-578T
  growth at 0.01 µM: 88%
HT-29
  GI50: 24.7 µM
  LC50: > 100 µM
  TGI: > 100 µM
UACC-257
  growth at 0.1 µM: 95%
PC-3
  growth at 100 µM: 23%

## COc1cccc(NC(=O)c2sc3nc4c(cc3c2N)CN(Cc2ccccc2)CC4)c1
SK-MEL-2
  growth at 1 µM: 77%
A498 [1]
  growth at 100 µM: -47%
SN12C [2]
  growth at 0.1 µM: 93%
SF-295
  growth at 100 µM: -52%
SN12C [3]
  growth at 1 µM: 85%
MDA-MB-435 [4]
  growth at 0.1 µM: 91%
T47D
  GI50: 4.62 µM
  TGI: 47.3 µM
  CC50: > 100 µM
SNB-75
  growth at 0.1 µM: 92%
A498 [5]
  growth at 0.1 µM: 84%
COLO 205
  GI50: 7.55 µM
  LC50 (concentration killing 50% of cells): > 100 µM
  TGI: 54.5 µM
SNB-19
  GI50: 4.75 µM
  LC50: > 100 µM
  TGI: > 100 µM
SW-620
  growth at 0.1 µM: 99%
M14
  growth at 100 µM: -4%
RPMI-8226 [6]
  growth at 0.1 µM: 101%
NCI/ADR-RES
  GI50: 2.4 µM
  TGI: 33.3 µM
  CC50: > 100 µM
A498 [7]
  growth at 1 µM: 79%
K562 [8]
  GI50: 0.53 µM
  LC50 (concentration killing 50% of cells): > 100 µM
  TGI: > 100 µM
MDA-MB-435 [9]
  growth at 0.01 µM: 93%
SR
  growth at 100 µM: -19%
SF-268
  GI50: 3.66 µM
  LC50 (concentration killing 50% of cells): > 100 µM
  TGI: 207 µM
SK-OV-3
  GI50: 2.78 µM
  TGI: 14 µM
  CC50: 62.5 µM
K562 [10]
  growth at 0.01 µM: 106%
HCT-15
  growth at 0.1 µM: 95%
ACHN
  GI50: 3.46 µM
  TGI: 64.5 µM
  CC50: > 100 µM
A549
  growth at 0.1 µM: 93%
SK-MEL-5
  growth at 100 µM: -34%
MCF7
  growth at 0.1 µM: 87%
HOP-92
  growth at 100 µM: -38%
RPMI-8226 [11]
  growth at 0.01 µM: 98%
RXF 393
  GI50: 2710 nM
  TGI: 12.9 µM
  CC50: > 100 µM
HCT-116
  growth at 100 µM: 2%
Hs-578T
  growth at 0.01 µM: 88%
HT-29
  GI50: 3.75 µM
  LC50: 56.2 µM
  TGI: 15.2 µM
UACC-257
  growth at 0.1 µM: 91%
PC-3
  growth at 100 µM: -2%

Source: ChEMBL document CHEMBL4715736, “Identification of anticancer agents based on the thieno[2,3-b]pyridine and 1H-pyrazole molecular scaffolds” (2016)
